Assay outcomes as filed in PubChem BioAssay.
This is a sample that favours compounds with a hit; in the whole collection about 12% have one here.
Diaphorase act – counter-screen for diaphorase-based assays: diaphorase activators and chemical reducers; activation factor at 20 µM; Diaphorase/resazurin coupled assay, resorufin fluorescence, 16 min; hits give high values; 1 = vehicle wells, 0 = NADH-free wells; 0.005% of 190,000 active;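 active means diaphorase activity raised at least twofold by the compound at 20 µM; inactive means activation factor below 2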
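Material: purified diaphorase enzyme from Clostridium kluyveri / Medium: HEPES pH 7.4 buffer with MgCl2 and Tween 20 / Schedule: enzyme reaction of 16 min at room temperature / Measured by: resorufin fluorescence, excitation 544 nm, emission 590 nm / Evaluation: rise in resorufin formation, marking diaphorase activation or chemical reduction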
ROMK mod – modulates human ROMK potassium channel activity; P48048; B-score at 10 µM; 2% of 130,000 active; Tet-inducible ROMK, thallium flux fluorescence; actives lie on both sides;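 active means signal ratio slope over the read window, or its plate-corrected B-score, at least 3 SD from the plate mean, either direction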;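 further: B-score of the F/F0 ratio slope over 7 to 12 s after thallium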
Diaph inh CS – diaphorase inhibition or chemical oxidation counter-screen | diaphorase resazurin-to-resorufin fluorescence, NADH, 16 min; bacterial (C. kluyveri) enzyme, not human | inhibition, % at 20 µM | 0.69% of 190,000 active;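 active means primary screen inhibition at 20 µM above a set limit, cut at about 50% in these data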;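 further: plate controls were DMSO with full reaction for no effect and wells lacking NADH for full effect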
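Assay system: diaphorase enzyme from Clostridium kluyveri; Input: enzyme working solution with 0.14 U/mL diaphorase; Timing: 16 min at room temperature; Technique: resorufin fluorescence, excitation 544 nm, emission 590 nm; Benchmarks: positive control minus NADH, DMSO neutral control.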
L major viab – Leishmania major promastigote growth inhibition; Leishmania major promastigotes, resazurin fluorescence viability; inhibition, % at 10 µM; 9% of 200,000 active; AID 1063; in the data active means inhibition above about 50%;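 further: promastigotes grown with compound for 44 hours at 28 °C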
Cl transport mod – KCC2 (human) Cl- transport modulation; AID 1456; Q9H2X9; KCC2 cells, thallium flux FluoZin-2 fluorescence; 2.2% of 190,000 active; B-score of Tl+ flux slope (higher = more flux/activation; lower = inhibition) at 10 µM;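 active means thallium flux slope and its plate-corrected score both differing from the plate sample mean at a set confidence after two filtering rounds, in either direction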;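 further: slope of fluorescence scaled to starting intensity during 10 to 20 s after thallium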
Target sequence (Q9H2X9 whole entry, looked up): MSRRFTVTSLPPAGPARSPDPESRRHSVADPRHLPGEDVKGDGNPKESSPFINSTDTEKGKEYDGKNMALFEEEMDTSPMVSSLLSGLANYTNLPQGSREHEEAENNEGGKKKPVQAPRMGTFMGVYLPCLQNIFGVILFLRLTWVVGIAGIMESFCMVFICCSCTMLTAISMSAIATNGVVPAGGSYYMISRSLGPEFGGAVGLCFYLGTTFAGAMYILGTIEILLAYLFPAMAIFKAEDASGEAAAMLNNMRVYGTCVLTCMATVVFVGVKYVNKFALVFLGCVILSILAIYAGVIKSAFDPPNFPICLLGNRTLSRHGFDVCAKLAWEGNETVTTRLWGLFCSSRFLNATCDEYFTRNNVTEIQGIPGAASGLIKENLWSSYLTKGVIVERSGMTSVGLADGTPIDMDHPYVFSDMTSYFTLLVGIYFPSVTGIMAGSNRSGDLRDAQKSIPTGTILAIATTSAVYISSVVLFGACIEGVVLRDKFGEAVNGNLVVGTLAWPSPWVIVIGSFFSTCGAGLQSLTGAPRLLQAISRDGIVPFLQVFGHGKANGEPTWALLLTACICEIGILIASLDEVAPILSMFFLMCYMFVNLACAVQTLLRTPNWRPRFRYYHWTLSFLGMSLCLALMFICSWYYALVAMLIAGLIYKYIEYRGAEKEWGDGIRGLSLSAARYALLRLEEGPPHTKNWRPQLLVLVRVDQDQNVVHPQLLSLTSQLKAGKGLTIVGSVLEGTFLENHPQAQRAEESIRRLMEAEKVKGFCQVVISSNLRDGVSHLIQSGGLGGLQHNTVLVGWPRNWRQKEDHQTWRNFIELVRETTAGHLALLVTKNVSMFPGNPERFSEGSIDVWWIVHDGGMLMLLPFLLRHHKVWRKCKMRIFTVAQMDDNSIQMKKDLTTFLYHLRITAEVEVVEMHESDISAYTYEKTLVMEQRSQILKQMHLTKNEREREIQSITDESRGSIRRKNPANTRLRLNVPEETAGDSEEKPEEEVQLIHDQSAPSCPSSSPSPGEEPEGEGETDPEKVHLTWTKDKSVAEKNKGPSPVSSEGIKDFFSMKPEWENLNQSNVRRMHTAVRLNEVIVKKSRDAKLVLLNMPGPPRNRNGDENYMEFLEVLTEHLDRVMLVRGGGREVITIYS
WT yeast gro inh – growth inhibition of WT yeast, mitochondrial fusion screen | mitochondrial fusion phenotypic screen, WT strain | inhibition, % at 10 µM | 2.1% of 190,000 active | AID 1362; in the data active means inhibition above about 58%; tested in S. cerevisiae
* = called active by the depositor; x = no result given.

SMILES	Diaphorase act	ROMK mod	Diaph inh CS	L major viab	Cl transport mod	WT yeast gro inh
Cc1ccc2cc(CN(CCN3CCCC3)C(=O)Nc3ccc(F)cc3)c(=O)[nH]c2c1C	0.9	x	10	73*	1.1	-10
CCC(=O)Nc1cccc(NC(=S)NC(=O)c2cccc(C)c2)c1	0.8	x	17	10	0.39	9
Cc1ccc(NC(=O)COC(=O)Cc2ccsc2)cc1S(=O)(=O)N1CCOCC1	0.8	-0.76	24	23	-0.5	-8
COc1ccc(-c2nc3ccccc3c(=O)n2NC(=S)N(C)C)cc1	0.8	x	18	-7	1.8	-5
Cc1ccccc1NCc1ccc(O)c2ncccc12	0.1	0.67	92*	100*	0.82	-7
S=C(Nc1ccc(Cl)cc1)N1CCCCC1	0.9	x	13	-5	0.51	-3
Cc1ccc(Nc2ccc(C(=O)NCCc3ccccc3)cn2)cc1	0.9	2.1	10	42	-0.11	-10
CCc1nc(SCC(=O)c2c[nH]c3ccccc23)n[nH]1	0.8	x	17	6	0.36	2
CN(C)CCOc1ccc(C(C)(C)c2ccccc2)cc1	0.8	-2	23	72*	-0.17	-4
CCCCn1c2ccccc2c2nnc(SCC(=O)NC3=NN=C(c4ccccc4)CS3)nc21	0.8	x	20	15	-0.43	60*
O=C1C=CC(=O)N1CCNc1ncc(C(F)(F)F)cc1Cl	0.9	-0.091	14	2	-0.76	97*
O=c1c2ccccc2nc(SCc2nnc(-c3ccccc3)o2)n1-c1ccc(F)cc1F	0.7	x	26	78*	0.92	15
O=c1cc(CNc2ccc(Br)cc2)nc2sccn12	0.9	x	8	71*	-0.7	-16
CCCN(CCC)C(=S)NC(=O)c1ccc(-c2ccccc2)cc1	0.9	x	14	3	x	68*
O=C(/C=C/c1cccc([N+](=O)[O-])c1)c1ccc2c(c1)OCCO2	0.8	x	18	98*	1.2	31
CC(=O)Nc1nc2ccccc2n1Cc1ccccc1C	0.9	x	11	96*	x	9
CCc1ccc(NC(=S)N(CCCN2CCOCC2)Cc2ccccn2)cc1	1.1	-0.42	-10	68*	0.26	-14
Oc1ccc(/C=N/Nc2cc(N3CCOCC3)nc(N3CCOCC3)n2)cc1	x	x	x	-10	-0.6	x
N#Cc1ccc(-c2cn(-c3ccccc3)c3[n+]2CCCS3)cc1	1	0.27	3	-6	-0.45	-6
O=C(CCc1ccccc1)Nc1ccncc1	0.9	x	14	-5	-0.34	5
Cc1ccc2nc(-c3ccccc3)cc(C(=O)NCCCn3ccnc3)c2c1	1.1	x	-9	10	x	-12
COc1cc(CNC2CCCCCC2)cc(OC)c1OC	0.9	-0.31	10	0	0.22	9
O=C(CSc1ccc(-c2ccc(F)cc2)nn1)N1CCN(c2ccccc2)CC1	0.9	x	8	-2	-0.81	15
CC1=CC(=Nc2c(C)n(C)n(-c3ccccc3)c2=O)C=CC1=O	x	-0.19	x	x	-0.27	x
c1ccc(-c2csc3ncn4nnnc4c23)cc1	0.9	0.092	14	-8	x	8
SMILES	Diaphorase act	ROMK mod	Diaph inh CS	L major viab	Cl transport mod	WT yeast gro inh
CCn1c(-c2ccccc2)ccc(C#N)c1=O	0.8	x	24	-3	x	-8
Cc1ccc(-n2cccc2C(=O)NS(=O)(=O)c2ccc(C)cc2)cc1	x	x	x	x	1.1	x
CC(=O)c1cccc(CN2CCCC(C(=O)c3ccc4c(c3)OCO4)C2)c1 (stereo not given)	1	-0.24	3	100*	0.6	19
COc1ccc(N/C=C/C(=O)c2ccc(Oc3ncccn3)cc2)cc1	0.9	x	6	-2	x	70*
NS(=O)(=O)c1ccc(CNS(=O)(=O)c2cc(C(=O)O)ccc2Cl)cc1	0.9	0.47	8	5	-0.061	-3
CN(C)CCCN(Cc1cc2cc3c(cc2[nH]c1=O)OCO3)C(=S)Nc1cccc(Cl)c1	1.3	-1.4	-28	93*	-0.34	-18
O/N=C1\CCCc2nnc3c(c21)CCCC3	0.9	x	8	20	-0.51	6
O=C(CC12CC3CC(CC(C3)C1)C2)N/N=C/c1ccncc1	0.9	x	10	68*	-1.5	4
CCN1CCCC1CNC(=O)c1c(O)c2c([nH]c1=O)CCCC2 (stereo not given)	1.1	0.2	-9	52*	x	0
CC1=CC=CC2=NC(=O)CC(C)(C(=O)N(CC(=O)NC3CCCC3)c3ccccc3C)N12 (stereo not given)	0.9	x	13	80*	0.0063	8
NC(=S)n1[nH]c(-c2ccc([N+](=O)[O-])cc2)c(N=Nc2ccc(O)cc2)c1=O	0.8	0.0068	20	97*	x	-14
Cc1ccccc1Cn1c(=O)n(Cc2ccco2)c(=O)c2ccccc21	0.8	-0.26	17	27	0.19	19
CCOC(=O)N1CCC(=NNc2ccnc3cc(Cl)ccc23)CC1	1	-0.14	0	61*	1.3	29
OC(CN1CCN(Cc2ccccc2)CC1)c1ccccc1 (stereo not given)	0.9	0.16	6	69*	x	-5
COC(=O)c1ccc(NC(=O)Nc2ccc(F)cc2)cc1	1	-1.4	3	-8	-2.8	24
COc1cccc(CC2(CO)CCN(CC3=CC[C@H]4C[C@@H]3C4(C)C)CC2)c1	1.1	-0.98	-8	88*	-0.62	-3
N#Cc1c(-n2ccnc2)cccc1-n1ccnc1	0.9	x	12	-4	1.5	-6
CC(NC(=O)Cn1c(=O)oc2cc(S(=O)(=O)N3CCCC3)ccc21)c1ccccc1 (stereo not given)	0.9	x	12	100*	-0.31	-18
CCOc1ccccc1NC(=O)/C(C#N)=C/c1c(C)nn(-c2ccccc2)c1Cl	0.9	-0.57	15	82*	-0.56	24
O=C1CC(/C=C/c2ccccc2)=Nc2ccccc2N1	0.9	-0.58	7	84*	x	-11
CCOC(=O)c1ccc(Oc2c(C)oc3c(CN4CCN(C)CC4)c(O)ccc3c2=O)cc1	0.9	-0.0086	8	100*	x	29
COc1ccc(NC(=O)CCS(=O)(=O)c2ccccc2Cl)cc1S(=O)(=O)Nc1ccc(Cl)cc1	0.8	1.5	16	19	-0.71	12
CS(=O)(=O)CCC(C(=O)OCc1ccc(Br)cc1)N1C(=O)c2ccccc2C1=O (stereo not given)	0.9	x	6	-8	-0.48	-23
Cc1ccc(NC(=S)N2CCN(C3CCCCC3)CC2)cc1	1	x	5	84*	x	-21
O=C(Nc1nccs1)c1ccc(S(=O)(=O)N2CCOCC2)cc1	1.1	0.42	-13	4	-0.46	-13
